Assay outcomes (PubChem)
A selection: hits, their analogues and other compounds. The true share with any hit is near 2.6%.
PolyA inh: yeast polyadenylation inhibition; AID 1875; S. cerevisiae SKY197-pL101 polyadenylation reporter, beta-gal luminescence; efflux-impaired pdr1/pdr3 knockout yeast; score 100 = 6 SD above DMSO; 0.02% of 300,000 active; activity score, % at 12 µM;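 active means lowest replicate activity score at least 50, where 100 means six control SD above control mean; inconclusive means lowest score under 50 but half or more replicates reach 50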;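 further: yeast exposed to compound for 9 h at 30 °C; higher score means more reporter readthrough which indicates perturbed polyadenylation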
procasp7 counter: counter-screen for procaspase-3 activators: activators of human procaspase-7 | P55210 | recombinant procaspase-7, Ac-DEVD-pNA absorbance 405 nm; D23A/D198A/D206A triple mutant, cannot self-cleave; scale: DMSO 0, 5 µM enzyme 100 | activation, % at 8.5 µM | 0.093% of 330,000 active;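 active means percent activation above the screen-wide mean plus 3 SD, cut at about 25% in these data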
Target sequence (P55210 whole entry D23A/D198A/D206A): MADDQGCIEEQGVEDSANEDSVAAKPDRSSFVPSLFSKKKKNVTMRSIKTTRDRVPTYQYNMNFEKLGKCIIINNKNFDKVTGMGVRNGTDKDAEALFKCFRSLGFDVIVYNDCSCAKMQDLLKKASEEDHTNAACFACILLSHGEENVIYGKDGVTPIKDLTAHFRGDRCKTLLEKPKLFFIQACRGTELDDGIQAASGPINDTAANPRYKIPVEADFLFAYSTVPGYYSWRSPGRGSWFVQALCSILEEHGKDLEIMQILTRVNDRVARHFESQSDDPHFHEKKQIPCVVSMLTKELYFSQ
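Assay system: Uncleavable procaspase-7 mutant enzyme; Input: 2 µM procaspase-7 mutant as dispensed; Also added: DEVD-pNA substrate; Medium: Zinc-free HEPES pH 7.4 with 300 mM NaCl, 0.01% Triton X-100; Timing: 1 h compound preincubation, 2 h substrate cleavage, 25 °C; Measured by: Epi-absorbance of released pNA at 405 nm, two timepoints.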
proCasp3 act: activates human procaspase-3; recombinant procaspase-3 D3A, Ac-DEVD-pNA absorbance 405 nm; activation, % at 8.5 µM; 0.11% of 330,000 active; AID 463141;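 active means activation above the mean of all tested compounds plus 3 SD, cut at about 21% in these data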
Target sequence (P42574 whole entry D9A/D28A/D175A): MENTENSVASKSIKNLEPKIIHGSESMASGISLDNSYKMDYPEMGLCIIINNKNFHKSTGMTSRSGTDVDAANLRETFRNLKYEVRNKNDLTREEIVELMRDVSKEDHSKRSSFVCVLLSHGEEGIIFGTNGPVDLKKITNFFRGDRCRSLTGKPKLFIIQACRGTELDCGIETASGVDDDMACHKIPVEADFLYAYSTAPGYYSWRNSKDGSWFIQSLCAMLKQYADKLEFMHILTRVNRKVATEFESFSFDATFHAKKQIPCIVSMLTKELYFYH
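Test system: Procaspase-3 D3A mutant; medium: Zinc-free HEPES/NaCl buffer with 0.01% Triton X-100 at pH 7.4; reagent: DEVD-pNA substrate; doses: one concentration, 8.5 µM nominal, 0.8% DMSO; times: 1 h preincubation plus 2 h reaction at 25 °C; signal: Epi-absorbance at 405 nm of released p-nitroaniline, 0 and 120 min; replicates: singlicate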
AHR activator: activates the human aryl hydrocarbon receptor; AHR-responsive luciferase reporter cells, luminescence; P35869; AID 2796; 2.5% of 320,000 active; activation, % at 5 µM; in the data active means activation above about 47%
Of the large screens only hits and unclear results are named; the others gave an inactive call.

Nc1cc(N)cc(-c2nc3ccccc3o2)c1	AHR activator 72.4
COc1cccc(N=NC2C(=O)N(C(N)=S)N=C2C)c1 (stereo not drawn)	none
O=C(Nc1cc([N+](=O)[O-])ccc1C(=O)Nc1cccnc1)c1ccccc1	AHR activator 66
Cc1ccc2cccnc2c1NC(=S)NC(=O)c1ccccc1	AHR activator 68.8
O=Cc1c[nH]c2ccc(C(=O)c3ccccc3)cc12	none
CCOc1ccc(NC(=O)COC(=O)c2cc([N+](=O)[O-])ccc2N2CCOCC2)cc1	none
CC1=NN(C(N)=S)C(=O)C1N=Nc1ccc(C)cc1C (stereo not drawn)	AHR activator 67
O=C(COC(=O)c1cc(=O)[nH]c2ccccc12)Nc1ccc(Cl)cn1	none
CCn1nc(NS(=O)(=O)c2ccccc2)c2cc3ccccc3nc21	none
COc1ccc(C2CC(=O)Oc3cc(C)c(Cl)cc32)cc1 (stereo not drawn)	none (no result: PolyA inh, AHR activator)
CC1CN(C/C(=N\O)C23CC4CC(CC(C4)C2)C3)CC(C)O1 (stereo not drawn)	none (no result: procasp7 counter, proCasp3 act, AHR activator)
COc1ccc2c(c1)C(=NNC(=O)c1ccccn1)c1cc(OC)ccc1-2	AHR activator 52.2
Cc1cc(/C=C(\C#N)c2nc3ccccc3[nH]2)c(C)n1C	AHR activator 55.0
N#Cc1cccnc1Nc1ccc(Cl)cc1	AHR activator 54.6
O=C(NN1C(=O)c2cc(Br)ccc2NC1c1cc(Br)cc(Br)c1O)c1ccncc1 (stereo not drawn)	AHR activator 56.1
CCc1noc(N)c1C(=O)Nc1ccc(Cl)cc1	AHR activator 76
COc1c2ccoc2nc2c(OC)cccc12	none
COC(=O)c1c(C)nc2nonc2c1N	none
Cc1ccc(-n2[nH]c3c4c(ccc3c2=O)C(=O)c2ccccc2C4=O)cc1	none
Cn1cnnc1SCC(=O)Nc1ccccc1	none
COc1ccc(C)cc1NC(=O)c1ccc(OC(F)F)cc1	AHR activator 70
COCCOc1ccc(C(F)(F)F)cc1NC(=O)c1ccc(F)cc1	AHR activator 54.5
Oc1ccc(-c2nc3ccccc3s2)c(O)c1	none
CCCc1c(C(=O)Nc2ccc(C(F)(F)F)cc2)cnn1-c1ccccc1	AHR activator 110.2
CCCC(=O)Oc1ccc(C2NC(=O)c3ccccc3O2)cc1 (stereo not drawn)	AHR activator 56
CC(C)c1ccc2oc(=O)cc(CN3CCOCC3)c2c1	none
NC(=O)C1CCN(c2nc(-c3ccccc3Br)cs2)CC1	AHR activator 65 (no result: PolyA inh)
N/C(=N\OC(=O)c1ccc(Br)o1)c1cccnc1	AHR activator 52.7
O=C(CNC(=O)c1[nH]cnc1C(=O)NC(c1ccccc1)c1ccccc1)OCc1ccccc1	none
CCOC(=O)Nc1ccc2c(c1)N(C(=O)CN1CCN(CCO)CC1)c1ccccc1CC2	none
O=[N+]([O-])c1ccc(C2=Nc3cc(Cl)ccc3OC2)cc1	AHR activator 67
COc1cc(/C=C/C(=O)OCC(=O)N2CCCc3ccccc32)ccc1OC(F)F	none
O=C(NC(=S)Nc1ccccc1N1CCCC1)c1cccs1	AHR activator 51.1
COc1ccc(OC)c(Nc2ncnc3sc(-c4ccccc4)cc23)c1	AHR activator 69
O=C(N/N=C/c1cccnc1)c1ccc2c(c1)OCO2	none
CSCCC(NC(=O)c1ccc(Cl)cc1)C(=O)OCC(=O)Nc1cc(Cl)ccc1C#N (stereo not drawn)	AHR activator 56.1
O=c1[nH]c2ccccc2nc1/C=C/c1ccccc1	AHR activator 56.5
CC(=O)N/C(=N/c1nc(C)cc(C)n1)Nc1ccc(C)cc1C	none
CN(Cc1ccc(C(C)(C)C)cc1)C(=O)Cc1ccc(S(=O)(=O)N2CCOCC2)s1	none (no result: PolyA inh)
O=c1[nH]c(S)c(/C=C2\C=Nc3ccccc32)s1	AHR activator 57.0
COc1ccc(/C=C/C(=O)Nc2cc(C)on2)cc1	PolyA inh inconclusive
CCOC(=O)c1ccc2nc(NC(C)=O)sc2c1	none
O=C(Nc1ccnc(-c2ccncc2)n1)C1CC1	AHR activator 52.0
CC(=NNC(=O)c1ccc(NS(=O)(=O)c2cccs2)cc1)c1ccc(OCC(N)=O)cc1	none (no result: PolyA inh)
Cn1nc(-c2ccccc2)nc1-c1ccccc1	AHR activator 48.3
CCCCCN(C(=O)CCC(=O)OCC(=O)c1ccc(CCC)cc1)c1c(N)n(CCCC)c(=O)[nH]c1=O	none
COc1ccc(-c2[nH]c(-c3ccc(C)cc3)nc2SCC(=O)Nc2nccs2)cc1	AHR activator 55.4
COc1ccccc1Nc1nc(NCC(C)C)nc(N)c1[N+](=O)[O-]	AHR activator 79.1
CCOC(=O)c1ccc(NC(=O)Nc2cc(C)cc(C)n2)cc1	none
CCc1nc(SCC(=O)c2ccc(Cl)s2)c2oc3ccccc3c2n1	AHR activator 60.0
COc1ccc(/C(N)=N/OC(=O)c2ccc(Br)o2)cc1	AHR activator 68.5
Cc1cc(C)cc(NC2=C(N)C(=O)c3ccccc3C2=O)c1	AHR activator 55
Cc1ccc(C)c(/C=N/Nc2nc3ccccc3c(=O)n2O)c1	none
COc1ccc(C(=O)Nc2cc(OC)c(Cl)cc2OC)cc1	none
Cc1nn(C(=O)c2cc3sccc3[nH]2)c(C)c1C	AHR activator 71
O=C(C1CCCC1)N1CCCC(Nc2ccc(F)cc2)C1 (stereo not drawn)	none
COc1ccc(C(=O)Nc2nc3ccccc3[nH]2)cc1	AHR activator 50.1
Cc1ccc(-c2cc(-c3n[nH]c(=S)o3)c3ccccc3n2)cc1	none
CC1(C)CCC(=O)N2CC[C@H]3C[C@H](OC(=O)Nc4ccc5c(c4)OCO5)C[C@@H]1[C@H]32	AHR activator 60.1
O=C(Nn1c(-c2ccccc2)nc2ccccc2c1=O)c1ccco1	AHR activator 58.2
O=C(/C=C/c1cccs1)Nc1cccnc1	AHR activator 56.2
CC(C)(C)c1ccc(C(=O)NC(=S)NNC(=O)c2cccs2)cc1	AHR activator 73.8
CCCC(=O)Nc1nc2ccc(OCC)cc2s1	none
Cn1c(CC2C(=O)Nc3ccc(Br)cc32)nc2ccccc2c1=O (stereo not drawn)	AHR activator 50.2
CCCn1cc(CN2CCC(n3nccc3NC(=O)CCOc3ccccc3)CC2)c(C)n1	none
COc1ccc(-n2nnnc2SCC(=O)Nc2c(C)n[nH]c2C)cc1	none (no result: PolyA inh)
N#CC1=C(N2CCOCC2)/C(=C\c2ccccc2)CC1	AHR activator 49.2
N#C/C(=C/c1ccc(-c2ccc(S(N)(=O)=O)cc2)o1)C(=O)Nc1ccccc1	none
Cc1sc2nc(CSc3ccc([N+](=O)[O-])cc3)[nH]c(=O)c2c1C	AHR activator 47.0
NCCCNC(=O)c1ccc(/C=N/O)nc1	none
COc1ccccc1OC(C)C(=O)Nc1ccc2c(c1)OCCO2 (stereo not drawn)	none
c1ccc(N2CCN(c3nc4ccccc4n4nnnc34)CC2)cc1	AHR activator 72.6
CCOc1cc(N2CCOCC2)c(OCC)cc1NC(=O)c1[nH]c(C)c(C(C)=O)c1C	none (no result: PolyA inh)
